MEKK2wt PB1 HTS: raises or lowers MEK5 binding to wildtype human MEKK2 PB1 domain | Q9Y2U5 | bead flow cytometry, Alexa488-MEK5 binding to MEKK2 WT; actives lie on both sides | binding response (% of control), % at 10 µM | 290,000 tested, 1.1% active | AID 1531; in the data active = binding response below about 67% or above about 130%; inconclusive = no clear call, values can overlap the other calls; inactive = in between
IMP-1 inhibitor: inhibitors of Pseudomonas aeruginosa IMP-1 metallo-beta-lactamase; purified IMP-1, nitrocefin hydrolysis, epi-absorbance fluorescence; inhibition, % at 5.6 µM; 290,000 tested, 0.45% active;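 active = inhibition above the mean plus 3 SD of all compounds in the same screening run, cut at about 4.5% in these data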
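System: Purified IMP-1 | Read-out basis: Percent enzyme inhibition | Controls: IMP-1 with DMSO as 0%, enzyme-free DMSO as 100% | Replicates: One well per compound | Doses: 5.6 µM nominal single concentration | Detection: Epi-absorbance fluorescence, 480 nm excitation, 530 nm emission | Incubation: 25 °C, 15 min preincubation, 25 min reaction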
MEKK3 PB1 HTS: MEKK3-MEK5 PB1 interaction, increase or decrease. Q99759. bead-based flow cytometry, Alexa488-MEK5 binding to MEKK3; actives lie on both sides; 0 = blocked by unlabeled MEK5, 100 = vehicle. binding response (% of control), % at 10 µM. 290,000 tested, 1.4% active;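 active = binding response more than 3 SD above or below the average of its plate-row segment, actives on both sides; inconclusive = wells at one plate position flagged as instrument error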;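 also: Alexa488 bead fluorescence after subtracting the streptavidin-only scavenger bead signal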
Target sequence (Q99759 whole entry, looked up): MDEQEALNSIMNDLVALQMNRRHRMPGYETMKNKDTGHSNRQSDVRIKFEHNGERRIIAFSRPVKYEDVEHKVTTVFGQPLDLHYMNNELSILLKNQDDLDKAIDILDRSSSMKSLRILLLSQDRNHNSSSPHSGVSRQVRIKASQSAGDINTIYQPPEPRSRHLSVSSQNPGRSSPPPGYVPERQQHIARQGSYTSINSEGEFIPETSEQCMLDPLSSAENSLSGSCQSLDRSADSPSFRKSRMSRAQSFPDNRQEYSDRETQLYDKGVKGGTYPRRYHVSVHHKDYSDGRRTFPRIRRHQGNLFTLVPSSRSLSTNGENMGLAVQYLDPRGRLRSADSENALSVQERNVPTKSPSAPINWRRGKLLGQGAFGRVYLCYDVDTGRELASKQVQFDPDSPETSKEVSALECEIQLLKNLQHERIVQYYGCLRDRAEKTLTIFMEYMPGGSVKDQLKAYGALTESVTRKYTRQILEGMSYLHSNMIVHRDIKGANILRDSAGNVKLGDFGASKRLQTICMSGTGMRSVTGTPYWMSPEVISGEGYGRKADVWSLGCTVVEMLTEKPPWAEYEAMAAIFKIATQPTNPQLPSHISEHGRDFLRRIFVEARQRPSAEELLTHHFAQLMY
MEKK2mut PB1 HTS: signal of MEK5 binding to mutant human MEKK2 PB1 domain. bead flow cytometry, Alexa488-MEK5 binding to MEKK2 mutant. percent response, % at 10 µM. 290,000 tested, 0.35% active; in the data active = percent response above about 24%, passing the limit was not always enough
VIM-2 inhibitor: inhibitors of Pseudomonas aeruginosa VIM-2 metallo-beta-lactamase. purified VIM-2, nitrocefin hydrolysis, epi-absorbance fluorescence. inhibition, % at 5.6 µM. 290,000 tested, 0.89% active;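 active = inhibition above the mean of all tested compounds plus 3 SD, cutoff set per screening run, cut at about 7.5% in these data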;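 also: red hydrolysis product quenches plate fluorescence so inhibitors raise well fluorescence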
MEKK2wt confirm: raises or lowers MEK5 binding to wildtype human MEKK2, retest; shares compounds with MEKK3 PB1 HTS; bead flow cytometry, Alexa488-MEK5 binding to MEKK2 WT; actives lie on both sides; binding response (% of control), % at 10 µM; 5,900 tested, 2.4% active; in the data active = binding response below about 16% or above about 210%; inactive = in between
MEKK2mut-MEK5: signal of MEK5 binding to mutant human MEKK2, retest | shares compounds with MEKK3 PB1 HTS | bead flow cytometry, Alexa488-MEK5 binding to MEKK2 mutant | percent response, % at 10 µM | 5,900 tested, 2% active | AID 1893; in the data active = percent response mostly above about 71%, no sharp cut-off; inactive = mostly below about 38%;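 also: higher means compound restores mutant binding toward wildtype level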
MEKK3 confirm: MEKK3-MEK5 PB1 inhibition, single concentration confirmation; shares compounds with MEKK3 PB1 HTS; bead flow cytometry, Alexa488-MEK5 binding to MEKK3; hits give low values; binding response (% of control), % at 10 µM; 5,900 tested, 1.8% active;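 active = binding response below 72% of control, or above a set upper limit, though filed actives all read lower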;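 also: lower values mean stronger disruption of MEK5 binding to MEKK3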
A number is an active result; 0 = inactive; ? = inconclusive; - = no result shown; [ ] = another dose, or the depositor's remark. An excerpt weighted towards active compounds, which were near 3.4% of everything screened.

SMILES	MEKK2wt PB1 HTS	IMP-1 inhibitor	MEKK3 PB1 HTS	MEKK2mut PB1 HTS	VIM-2 inhibitor	MEKK2wt confirm	MEKK2mut-MEK5	MEKK3 confirm
CC(C)NCC(O)Cn1c2c(c3ccccc31)CCc1c-2cnn1-c1ccccc1 (configuration not stated)	176.0	0	0	30.0	0	0	0	0
CCNC(=O)NC(=O)C(C)On1nnc2ccc(S(=O)(=O)N(CC)CC)cc21 (configuration not stated)	0	0	150.0	0	0	0	0	0
COc1ccc(-c2ccc(/C=C3/C(=N)N4C=CSC4=NC3=O)o2)c([N+](=O)[O-])c1	0	0	134.0	0	0	0	0	0
COc1ccc(NC(=O)Cc2c(Sc3ccccc3)c3ccccc3n2C)cc1	0	0	154	0	0	0	0	0
CCN(Cc1ccccc1)S(=O)(=O)c1ccc(F)cc1	0	0	0	0	0	-	-	-
Cc1ccc(S(=O)(=O)N2CCOCC2)cc1NC(=O)CSc1nnc2cc(C)c3ccccc3n12	0	0	141	0	0	0	0	0
COc1cccc(Nc2c(Nc3cccc(OC)c3)c(=O)c2=O)c1	0	0	0	0	0	-	-	-
COc1ccc(-c2noc(-c3ccccc3C(=O)Nc3cccnc3)n2)cc1	0	0	0	26	0	0	0	0
CCOC(=O)C(NC(=O)c1ccccc1Cl)(Nc1ccc(C)c(C)c1)C(F)(F)F (configuration not stated)	0	0	0	0	0	-	-	-
CCN(CC)C(=O)CSc1nc2cccnc2n1-c1ccccc1OC	0	0	0	0	0	-	-	-
CCCn1c(C(C)Nc2nc(-c3ccc(C)cc3)cs2)nc2ccccc21 (configuration not stated)	0	0	0	0	0	-	-	-
COc1ccc(CCN(C(=S)Nc2ccccc2)C2CC(=O)N(c3ccccc3)C2=O)cc1 (configuration not stated)	0	0	0	0	0	-	-	-
CCOC(=O)c1[nH]c2ccccc2c1NC(=O)C1CCCCC1	0	0	76[inhibitor]	0	0	0	0	0
S=C(NCC1CCCO1)Nc1ccc(Cl)cc1 (configuration not stated)	0	0	141	0	0	0	0	0
CCCCCCCCCCC(=O)Nc1cccnc1	0	0	0	0	0	-	-	-
Cc1c(C(=O)N2CCN(C)CC2)oc2ccc(S(=O)(=O)N3CCOCC3)cc12	2.0[inhibitor]	0	2.0[inhibitor]	0	0	0	0	0
CCCNC(=O)Cn1c(=O)/c(=C\c2ccc(-c3ccc([N+](=O)[O-])cc3)o2)s/c1=C\C(=O)C(C)(C)C	-	0	0	132.0	0	0	0	0
CCN(CC)CCNC(=O)c1cc(-c2ccc(Br)s2)nc2ccccc12	141.0	0	0	43.0	0	0	0	0
COc1ccc(/C=C(\NC(=O)c2ccccc2)C(=O)NCc2cccnc2)cc1	0	0	0	0	0	-	-	-
Cc1cccc(N(C(=O)c2snc(C(N)=O)c2N)C(C)C(=O)NCC2CCCO2)c1 (configuration not stated)	0	0	130	0	0	0	0	70
COc1ccc(CCNC(=O)/C(=C/c2cccnc2)NC(=O)c2ccccc2)cc1	0	0	128	0	0	0	0	0
Cc1ccc(S(=O)(=O)N2CCN(C(C)CC(=O)O)CC2)cc1 (configuration not stated)	3.0[inhibitor]	0	3.0[inhibitor]	0	0	0	0	0
CC(C(=O)NCc1cccnc1)N1C(=O)c2ccccc2C1=O (configuration not stated)	0	0	126	0	0	0	0	0
O=C(O)c1ccc2cccnc2n1	0	0	0	0	0	-	-	-
CCOC(=O)CSc1nnc(-c2c[nH]c3ccccc23)n1CC	0	0	0	0	0	-	-	-
SMILES	MEKK2wt PB1 HTS	IMP-1 inhibitor	MEKK3 PB1 HTS	MEKK2mut PB1 HTS	VIM-2 inhibitor	MEKK2wt confirm	MEKK2mut-MEK5	MEKK3 confirm
O=C(NCc1cccnc1)c1ccc(Cn2cc(C(F)(F)F)ccc2=O)cc1	0	0	69.0[inhibitor]	0	0	0	0	0
COc1ccc(NC(=O)c2cccc(N3C(=O)NC4CC3(C)Oc3ccccc34)c2)cc1 (configuration not stated)	0	0	133	0	0	0	0	0
COc1ccc(C2CC2/C(C)=N/OC(=O)C2CC2)cc1 (configuration not stated)	0	0	0	0	0	-	-	-
c1ccc(-c2cn3nc(-c4ccccc4)c(-c4ccccc4)nc3n2)cc1	63[inhibitor]	0	0	0	0	0	0	0
O=[N+]([O-])c1ccc(Cl)c(S(=O)(=O)n2ccnc2)c1	0	0	130	0	0	0	0	0
Cc1[nH]c2c(ccc3ccccc32)c1C1C(CCN)C1(C)C (configuration not stated)	208	0	0	0	0	0	0	0
CCOC(=O)C1CCN(C(=O)CCS(=O)(=O)c2ccc3c(c2)CCN3C(C)=O)CC1	0	0	126	0	0	0	0	0
CCOC(=O)c1cc(C(=O)NC(C)c2ccccc2)c(=O)[nH]c1C (configuration not stated)	0	0	0	0	0	-	-	-
O=C(N/N=C/c1ccc(Cl)cc1)Nc1ccccc1	0	0	0	0	0	-	-	-
O=C(NCCO)C(F)(F)C(F)(F)C(F)(F)OC(F)(C(=O)NCCO)C(F)(F)F (configuration not stated)	0	0	0	0	0	-	-	-
CS(=O)(=O)N1CCN(c2ccc(NC(=O)c3cccnc3Cl)cc2)CC1	-3.0[inhibitor]	0	1.0[inhibitor]	0	0	0	0	0
COc1cccc(N/C(SCc2ccccc2C)=C(/C#N)C(=O)NCc2cccs2)c1	0	0	130	0	0	0	0	0
CCc1cccc2c(C(=O)C(F)(F)F)cn(CC(=O)NCC3CCCO3)c12 (configuration not stated)	0	0	0	0	0	-	-	-
Nc1nnn(CC(=O)N/N=C/c2ccncc2)n1	0	0	130	0	0	0	0	0
CCn1cc(C(=O)NCc2ccc3c(c2)OCO3)c(=O)c2cc(F)c(N3CCN(C)CC3)cc21	138	0	0	0	0	0	0	0
Cc1ccc(-n2cc(CNCC3CC(=O)N(C4CC4)C3)c(-c3cccc(C)c3)n2)cc1 (configuration not stated)	143	0	0	0	0	0	0	0
O=C(Nc1cc(Cl)cc(Cl)c1)c1cccc(OC(F)F)c1	172.0	0	0	0	0	0	0	0
Cn1c(-c2c(N)n(-c3ccccc3)c3nc4ccccc4nc23)nc2ccccc21	0	0	68.0[inhibitor]	0	0	0	0	0
Cc1nc(SCN2C(=O)c3ccccc3C2=O)n[nH]1	0	0	0	0	0	-	-	-
CSc1ccccc1NC(=O)CN(C)Cc1ccc(Br)cc1	0	0	0	0	0	-	-	-
CCN(c1ccccc1)S(=O)(=O)c1cc(C(=O)Nc2ccc(Br)cc2)ccc1F	0	0	0	0	0	-	-	-
CC(=O)Nc1ccc(S(=O)(=O)N2CCN(c3nc(NC4CCCC4)c4ccccc4n3)CC2)cc1	163	0	0	0	0	0	0	0
C=CCn1c(-c2ccc(Cl)cc2)c[nH]c1=S	0	0	0	0	0	-	-	-

Screening data from PubChem.
